Measurements as given in ChEMBL document CHEMBL1152342, “Thiazomycins, thiazolyl peptide antibiotics from Amycolatopsis fastidiosa” (2009).
In brackets after ≈: the same amount, converted by molar mass.

How the values were obtained:
Assay type in all cases: functional
Staphylococcus aureus [1] = assay: Antibacterial activity against macrolide, imipenem, methicillin-resistant Staphylococcus aureus MB5393 after 20 hrs by twofold serial broth dilution method; conditions: MB5393, 20 h
How it was run: (§1)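 MICs by NCCLS (now CLSI) twofold serial broth dilution. Cation-adjusted Mueller Hinton broth was the standard medium, with CAMHB + 2.5% lysed horse blood used for certain strains. Cultures were incubated at 37 °C for 20 h before reading.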

Staphylococcus aureus [2] = assay: Antibacterial activity against methicillin-sensitive Staphylococcus aureus MB2865 after 20 hrs by twofold serial broth dilution method; conditions: MB2865, 20 h; how it was run: as §1
Staphylococcus aureus [3] = assay: Antibacterial activity against methicillin-sensitive Staphylococcus aureus MB2865 after 20 hrs by twofold serial broth dilution method in presence of 50% human serum; conditions: MB2865, 20 h; how it was run: as §1
Staphylococcus aureus [4] = assay: Antibacterial activity against macrolide-sensitive, Linezolid, methicillin-resistant Staphylococcus aureus CL5814 after 20 hrs by twofold serial broth dilution method; conditions: CL5814, 20 h; how it was run: as §1
Staphylococcus aureus [5] = assay: Antibacterial activity against macrolide, methicillin-resistant Staphylococcus aureus CL5705 after 20 hrs by twofold serial broth dilution method; conditions: CL5705, 20 h; how it was run: as §1
Staphylococcus aureus [6] = assay: Antibacterial activity against vancomycin-intermediate, macrolide, methicillin-resistant Staphylococcus aureus CL5706 after 20 hrs by twofold serial broth dilution method; conditions: CL5706, 20 h; how it was run: as §1
[7] = system: Staphylococcus haemolyticus; assay: Antibacterial activity against ampicillin-sensitive Staphylococcus haemolyticus CL8544 after 20 hrs by twofold serial broth dilution method; conditions: CL8544, 20 h; how it was run: as §1
[8] = system: Staphylococcus epidermidis; assay: Antibacterial activity against Staphylococcus epidermidis CL8040 after 20 hrs by twofold serial broth dilution method; conditions: CL8040, 20 h; how it was run: as §1
Enterococcus faecalis [9] = assay: Antibacterial activity against vancomycin-sensitive Enterococcus faecalis CL8516 after 20 hrs by twofold serial broth dilution method; conditions: CL8516, 20 h; how it was run: as §1
Enterococcus faecalis [10] = assay: Antibacterial activity against vancomycin, macrolide-resistant, linezolid-sensitive Enterococcus faecalis CL5246 after 20 hrs by twofold serial broth dilution method; conditions: CL5246, 20 h; how it was run: as §1
Enterococcus faecium [11] = assay: Antibacterial activity against vancomycin, linezolid-resistant Enterococcus faecium CL5791 after 20 hrs by twofold serial broth dilution method; conditions: CL5791, 20 h; how it was run: as §1
Enterococcus faecium [12] = assay: Antibacterial activity against vancomycin, linezolid-resistant Enterococcus faecium CL5791 after 20 hrs by twofold serial broth dilution method in presence of 50% human serum; conditions: CL5791, 20 h; how it was run: as §1
Streptococcus pneumoniae [13] = assay: Antibacterial activity against penicillin-sensitive Streptococcus pneumoniae CL8002 after 20 hrs by twofold serial broth dilution method; conditions: CL8002, 20 h; how it was run: as §1
Streptococcus pneumoniae [14] = assay: Antibacterial activity against penicillin-resistant Streptococcus pneumoniae CL5771 after 20 hrs by twofold serial broth dilution method; conditions: CL5771, 20 h; how it was run: as §1
Streptococcus pyogenes = assay: Antibacterial activity against Streptococcus pyogenes CL10440 after 20 hrs by twofold serial broth dilution method; conditions: CL10440, 20 h; how it was run: as §1
Candida albicans = assay: Antifungal activity against Candida albicans MY1055 after 20 hrs by twofold serial broth dilution method; conditions: MY1055, 20 h

C=C(NC(=O)c1csc(-c2nc3c(cc2O)-c2nc(cs2)C(=O)N[C@@H]([C@@H](C)O)C(=O)N/C(=C(\C)OC)c2nc(cs2)C(=O)N[C@@H]2c4nc(cs4)C(=O)N[C@@H](COC(=O)c4[nH]c5cccc6c5c4CO[C@@H]2[C@H](OC)C(=O)OC6)c2nc-3cs2)n1)C(N)=O [THIAZOMYCIN B]
MIC (Staphylococcus aureus [1]): 0.02 µg/mL (≈ 0.0158 µM)
MIC (Staphylococcus aureus [2]): 0.02 µg/mL (≈ 0.0158 µM)
MIC (Staphylococcus aureus [3]): 0.25 µg/mL
MIC (Staphylococcus aureus [4]): 0.02 µg/mL (≈ 0.0158 µM)
MIC (Staphylococcus aureus [5]): 0.03 µg/mL (≈ 0.0237 µM)
MIC (Staphylococcus aureus [6]): 0.03 µg/mL (≈ 0.0237 µM)
MIC [7]: 0.03 µg/mL (≈ 0.0237 µM)
MIC [8]: 0.03 µg/mL (≈ 0.0237 µM)
MIC (Enterococcus faecalis [9]): 0.1 µg/mL (≈ 0.0791 µM)
MIC (Enterococcus faecalis [10]): 0.06 µg/mL (≈ 0.0475 µM)
MIC (Enterococcus faecium [11]): 0.004 µg/mL (≈ 0.00316 µM)
MIC (Enterococcus faecium [12]): 0.1 µg/mL
MIC (Streptococcus pneumoniae [13]): 0.008 µg/mL (≈ 0.00633 µM)
MIC (Streptococcus pneumoniae [14]): 0.004 µg/mL (≈ 0.00316 µM)
MIC (Streptococcus pyogenes): 0.004 µg/mL (≈ 0.00316 µM)
MIC (Candida albicans): > 32 µg/mL

CO/C(C)=C1/NC(=O)[C@H]([C@@H](C)O)NC(=O)c2csc(n2)-c2cc(O)c(-c3nc(C(N)=O)cs3)nc2-c2csc(n2)[C@@H]2COC(=O)c3[nH]c4cccc5c4c3CO[C@H]([C@H](O[C@H]3C[C@](C)(O)[C@H](N(C)C)[C@H](C)O3)C(=O)OC5)[C@H](NC(=O)c3csc1n3)c1nc(cs1)C(=O)N2 [THIAZOMYCIN C]
MIC (Staphylococcus aureus [1]): 0.05 µg/mL (≈ 0.037 µM)
MIC (Staphylococcus aureus [2]): 0.05 µg/mL (≈ 0.037 µM)
MIC (Staphylococcus aureus [3]): 0.1 µg/mL
MIC (Staphylococcus aureus [4]): 0.03 µg/mL (≈ 0.0222 µM)
MIC (Staphylococcus aureus [5]): 0.1 µg/mL (≈ 0.0739 µM)
MIC (Staphylococcus aureus [6]): 0.1 µg/mL (≈ 0.0739 µM)
MIC [7]: 0.1 µg/mL (≈ 0.0739 µM)
MIC [8]: 0.1 µg/mL (≈ 0.0739 µM)
MIC (Enterococcus faecalis [9]): > 0.1 µg/mL
MIC (Enterococcus faecalis [10]): 0.1 µg/mL (≈ 0.0739 µM)
MIC (Enterococcus faecium [11]): 0.1 µg/mL (≈ 0.0739 µM)
MIC (Enterococcus faecium [12]): 0.1 µg/mL
MIC (Streptococcus pneumoniae [13]): 0.01 µg/mL (≈ 0.00739 µM)
MIC (Streptococcus pneumoniae [14]): 0.006 µg/mL (≈ 0.00444 µM)
MIC (Streptococcus pyogenes): 0.006 µg/mL (≈ 0.00444 µM)
MIC (Candida albicans): > 32 µg/mL

CC(=O)NC[C@H]1CN(c2ccc(N3CCOCC3)c(F)c2)C(=O)O1 [LINEZOLID]
MIC (Staphylococcus aureus [4]): > 32 µg/mL
MIC [7]: 2 µg/mL (≈ 5.93 µM)
MIC [8]: 1 µg/mL (≈ 2.96 µM)
MIC (Enterococcus faecium [11]): 32 µg/mL (≈ 94.9 µM)
MIC (Enterococcus faecium [12]): > 32 µg/mL
MIC (Streptococcus pyogenes): 0.5 µg/mL (≈ 1.48 µM)
MIC (Candida albicans): > 32 µg/mL

C=C(NC(=O)c1csc(-c2nc3c(cc2O)-c2nc(cs2)C(=O)N[C@@H]([C@@H](C)O)C(=O)N/C(=C(\C)OC)c2nc(cs2)C(=O)N[C@@H]([C@H](O)[C@H](O[C@H]2C[C@](C)(O)[C@H](N(C)C)[C@H](C)O2)C(=O)O)c2nc(cs2)C(=O)N[C@@H](CO)c2nc-3cs2)n1)C(N)=O [THIAZOMYCIN E1]
MIC (Staphylococcus aureus [2]): 100 µg/mL (≈ 79.7 µM)
MIC (Enterococcus faecalis [9]): > 200 µg/mL
MIC (Streptococcus pneumoniae [13]): 200 µg/mL (≈ 159 µM)

C=C(NC(=O)c1csc(-c2nc3c(cc2O)-c2nc(cs2)C(=O)N[C@@H]([C@@H](C)O)C(=O)N/C(=C(\C)OC)c2nc(cs2)C(=O)N[C@@H]2c4nc(cs4)C(=O)N[C@@H](COC(=O)c4[nH]c5cccc6c5c4CO[C@@H]2[C@H](O[C@H]2C[C@](C)(O)[C@@H](O)[C@H](C)O2)C(=O)OC6)c2nc-3cs2)n1)C(N)=O [THIAZOMYCIN D]
MIC (Staphylococcus aureus [1]): 0.031 µg/mL (≈ 0.0222 µM)
MIC (Staphylococcus aureus [2]): 0.03 µg/mL (≈ 0.0215 µM)
MIC (Staphylococcus aureus [3]): 1 µg/mL
MIC (Staphylococcus aureus [4]): 0.06 µg/mL (≈ 0.043 µM)
MIC (Staphylococcus aureus [5]): 0.1 µg/mL (≈ 0.0717 µM)
MIC (Staphylococcus aureus [6]): 0.1 µg/mL (≈ 0.0717 µM)
MIC [7]: 0.06 µg/mL (≈ 0.043 µM)
MIC [8]: 0.03 µg/mL (≈ 0.0215 µM)
MIC (Enterococcus faecalis [9]): 0.1 µg/mL (≈ 0.0717 µM)
MIC (Enterococcus faecalis [10]): 0.1 µg/mL (≈ 0.0717 µM)
MIC (Enterococcus faecium [11]): 0.1 µg/mL (≈ 0.0717 µM)
MIC (Enterococcus faecium [12]): 1 µg/mL
MIC (Streptococcus pneumoniae [13]): 0.1 µg/mL (≈ 0.0717 µM)
MIC (Streptococcus pneumoniae [14]): 0.03 µg/mL (≈ 0.0215 µM)
MIC (Streptococcus pyogenes): 0.02 µg/mL (≈ 0.0143 µM)
MIC (Candida albicans): > 32 µg/mL

C=C(NC(=O)c1csc(-c2nc3c(cc2O)-c2nc(cs2)C(=O)N[C@@H]([C@@H](C)O)C(=O)N/C(=C(\C)OC)c2nc(cs2)C(=O)N[C@@H]([C@H](O)[C@H](O)C(=O)O)c2nc(cs2)C(=O)N[C@@H](CO)c2nc-3cs2)n1)C(N)=O [THIAZOMYCIN E2]
MIC (Staphylococcus aureus [2]): > 200 µg/mL
MIC (Enterococcus faecalis [9]): > 200 µg/mL
MIC (Streptococcus pneumoniae [13]): > 200 µg/mL

CC[C@H]1OC(=O)[C@H](C)[C@@H](O[C@H]2C[C@@](C)(OC)[C@@H](O)[C@H](C)O2)[C@H](C)[C@@H](O[C@@H]2O[C@H](C)C[C@H](N(C)C)[C@H]2O)[C@](C)(O)C[C@@H](C)C(=O)[C@H](C)[C@@H](O)[C@]1(C)O [ERYTHROMYCIN]
MIC (Staphylococcus aureus [1]): > 32 µg/mL
MIC (Staphylococcus aureus [2]): 0.1 µg/mL (≈ 0.136 µM)
MIC (Staphylococcus aureus [3]): 0.1 µg/mL
MIC (Staphylococcus aureus [4]): 1 µg/mL (≈ 1.36 µM)
MIC (Staphylococcus aureus [5]): > 32 µg/mL
MIC (Staphylococcus aureus [6]): > 32 µg/mL
MIC [7]: 1 µg/mL (≈ 1.36 µM)
MIC [8]: 0.25 µg/mL (≈ 0.341 µM)
MIC (Enterococcus faecalis [9]): 1 µg/mL (≈ 1.36 µM)
MIC (Enterococcus faecalis [10]): 32 µg/mL (≈ 43.6 µM)
MIC (Enterococcus faecium [11]): > 32 µg/mL
MIC (Enterococcus faecium [12]): > 32 µg/mL
MIC (Streptococcus pneumoniae [13]): 2 µg/mL (≈ 2.73 µM)
MIC (Streptococcus pneumoniae [14]): 2 µg/mL (≈ 2.73 µM)
MIC (Streptococcus pyogenes): ≤ 0.03 µg/mL
MIC (Candida albicans): > 32 µg/mL

CO/C(C)=C1/NC(=O)[C@H]([C@@H](C)O)NC(=O)c2csc(n2)-c2cc(O)c(-c3nc(C(N)=O)cs3)nc2-c2csc(n2)[C@H](CO)NC(=O)c2csc(n2)[C@H]([C@H](O)[C@H](O)C(=O)O)NC(=O)c2csc1n2 [THIAZOMYCIN E3]
MIC (Staphylococcus aureus [2]): > 200 µg/mL
MIC (Enterococcus faecalis [9]): 200 µg/mL (≈ 197 µM)
MIC (Streptococcus pneumoniae [13]): 200 µg/mL (≈ 197 µM)

C=C(NC(=O)c1csc(-c2nc3c(cc2O)-c2nc(cs2)C(=O)N[C@@H]([C@@H](C)O)C(=O)N/C(=C(\C)OC)c2nc(cs2)C(=O)N[C@@H]2c4nc(cs4)C(=O)N[C@@H](COC(=O)c4c5c6c(cccc6n4O)COC(=O)[C@@H](O[C@H]4C[C@]6(C)OCN(C)[C@@H]6[C@H](C)O4)[C@H]2OC5)c2nc-3cs2)n1)C(N)=O [THIAZOMYCIN]
MIC (Staphylococcus aureus [1]): 0.003 µg/mL (≈ 0.00209 µM)
MIC (Staphylococcus aureus [2]): 0.006 µg/mL (≈ 0.00418 µM)
MIC (Staphylococcus aureus [3]): 0.05 µg/mL
MIC (Staphylococcus aureus [4]): 0.01 µg/mL (≈ 0.00697 µM)
MIC (Staphylococcus aureus [5]): 0.01 µg/mL (≈ 0.00697 µM)
MIC (Staphylococcus aureus [6]): 0.01 µg/mL (≈ 0.00697 µM)
MIC [7]: 0.02 µg/mL (≈ 0.0139 µM)
MIC [8]: 0.03 µg/mL (≈ 0.0209 µM)
MIC (Enterococcus faecalis [9]): 0.02 µg/mL (≈ 0.0139 µM)
MIC (Enterococcus faecalis [10]): 0.01 µg/mL (≈ 0.00697 µM)
MIC (Enterococcus faecium [11]): 0.002 µg/mL (≈ 0.00139 µM)
MIC (Enterococcus faecium [12]): 0.01 µg/mL
MIC (Streptococcus pneumoniae [13]): 0.003 µg/mL (≈ 0.00209 µM)
MIC (Streptococcus pneumoniae [14]): 0.003 µg/mL (≈ 0.00209 µM)
MIC (Streptococcus pyogenes): 0.002 µg/mL (≈ 0.00139 µM)
MIC (Candida albicans): > 32 µg/mL
